A selection: hits, their analogues and other compounds. The true share with any hit is near 3.3%.
Rev-RRE block = HIV Rev-RRE protein-RNA interaction inhibition. P05866. Rev peptide-RRE RNA binding, FRET. inhibition, % at 8 µM. actives 0.79% (n = 97,000). AID 704;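 active means inhibition above the screen-wide mean plus 3 SD, cut at about 35% in these data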;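 further: 0% = median DMSO wells and 100% = median Neomycin B control wells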
Target sequence (P05866 whole entry, looked up): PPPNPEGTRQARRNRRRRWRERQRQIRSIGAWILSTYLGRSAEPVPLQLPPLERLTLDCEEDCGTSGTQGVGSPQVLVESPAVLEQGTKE
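System: Cy5-labelled duplex RRE RNA binding fluorescein-labelled HIV Rev peptide; Signal: fluorescein-to-Cy5 FRET, 480 nm excitation; Also added: labelled Rev peptide; Compound: one concentration, 8 µM nominal; Buffer or medium: HEPES pH 7.5 salt buffer with EDTA; Read-out: % inhibition of FRET ratio versus controls; Schedule: 5 min preincubation and 15 min binding, 25 °C.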
NFkB transloc pot = enhances IL-1B driven NFkB nuclear translocation | actives 0.3% (n = 94,000) | activation, % at 2 µM | AID 819 | HUVEC IL-1B NFkB p65 nuclear translocation imaging;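 active means activation above 40%, about the mean plus 3 SD, also judged a hit on visual image review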;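 further: percent activation is computed from the nuclear over cytoplasmic p65 intensity ratio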
IL1B cytotox = toxic to HUVEC cells under IL-1B stimulation. HUVEC cell count loss, Hoechst imaging, IL-1B stimulated. cell count reduction, % at 2 µM. actives 0.41% (n = 94,000);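 active means cell count reduction more than 3 SD above the screen-wide mean, cut at about 70% in these data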;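 further: normalized per plate to untreated control cells as the no-loss baseline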
Measles CPE = protection of cells from measles virus; Measles virus-infected cells, CPE protection, absorbance; protection (pct of control), % at 4 µM; actives 1.5% (n = 140,000); AID 841; in the data active means protection mostly above about 24%, no sharp cut-off; inactive means mostly below about 26%
IL1B NFkB inh = blocks IL-1B driven NFkB nuclear translocation in HUVEC cells; HUVEC IL-1B NFkB p65 nuclear translocation imaging; AID 796; actives 0.43% (n = 94,000); inhibition, % at 2 µM;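 active means inhibition above about 30% together with a positive call from visual inspection of the well image, limit read from the data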;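 further: nuclear over cytoplasmic p65 intensity ratio measured by imaging; 0% = IL-1B stimulated DMSO wells and 100% = unstimulated DMSO wells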
FAK inh = FAK (human) kinase inhibition | biochemical FAK kinase activity assay | inhibition, %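 (tested at 7 µM)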 | actives 0.84% (n = 97,000) | AID 727;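 further: 0% = DMSO and 100% = reference compound high control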
FAK inh conf = confirmation of human focal adhesion kinase (FAK) inhibitors; FAK kinase biochemical inhibition assay; AID 794; actives 28% (n = 750); shares compounds with FAK inh; inhibition, % at 7 µM
Starred values were filed as active, the others as inactive; / = no result given; [ ] = remark or other dose. Unless noted, no stated cut-off is given here; in the data, active means inhibition above about 19%; inactive means the rest.

SMILES	Rev-RRE block	NFkB transloc pot	IL1B cytotox	Measles CPE	IL1B NFkB inh	FAK inh	FAK inh conf
O=C(Nc1ccccc1)C1=C(O)CC(c2ccc(Cl)cc2)N2CCN=C12 (stereo not given)	/	/	/	8.0	/	/	/
CCCCS(=O)(=O)Nc1ccc(C)cn1	/	/	/	18.7	/	/	/
O=[N+]([O-])c1cc(/C=N/O)ccc1Sc1ccccc1	10.8	15.1	-17.9	6.9	-15.1	1.1	/
CC(=O)Oc1ccc(-c2csc(Nc3cccnc3)n2)cc1	2.8	-2.6	35.7	21.2	2.6	20.1*	3.8
CCCN1CNC(=S)N(c2ccccc2OCC)C1	/	/	/	6.6	/	/	/
CN1CC=C2C(C#N)=C(N)C(C#N)(C#N)[C@H](c3cccc(Cl)c3)C2C1 (stereo not given in full)	63.8*	-33.8	-41.7	15.0	33.8*	-2.4	/
CC(C)(C)c1ccc(OCCC(=O)Nc2cccc(S(=O)(=O)N3CCCCC3)c2)cc1	/	/	/	2.6	/	/	/
Cc1ccc2cc3cc(C(=O)NCc4ccc5c(c4)OCO5)oc3nc2c1	2.4	9.6	-13.0	33.9*	-9.6	27.9*	19.9*
CCOC(=O)c1cnn(-c2ncnc3sc4c(c23)CCC4)c1N	7.9	29.6	-3.9	4.1	-29.6	25.6*	17.1
O=C(COC(=O)CC(NC(=O)c1ccccc1Cl)c1ccccc1)Nc1cccc(F)c1 (stereo not given)	/	/	/	13.7	/	/	/
O=C(OCC#CCSc1nnc(-c2cccc3ccccc23)o1)c1ccco1	7.2	-9.7	-18.0	3.0	9.7	4.5	/
Nc1[nH]nc2nc(N3CCOCC3)nc(-c3ccccc3)c12	8.8	-12.1	5.6	6.4	12.1	23.5*	4.1
N#Cc1c(-c2ccco2)cc(-c2cccnc2)nc1N	13.8	9.5	-20.5	4.5	-9.5	19.6*	5.7
COC(=O)c1ccc(N2C(=O)CC(N3CCN(c4ccccc4)CC3)C2=O)cc1 (stereo not given)	10.5	11.5	3.6	/	-11.5	2.0	/
CCOc1ccc(N(CC(=O)NCC2CCCO2)S(=O)(=O)c2ccc(SC)cc2)cc1 (stereo not given)	11.7	4.5	-2.0	2.4	-4.5	7.4	/
Cc1ccc(NC(=S)N2CCN(c3ncccn3)CC2)c(C)c1	/	/	/	26.9	/	/	/
C/C(=N\NC(=O)c1ccoc1C)c1cccnc1	/	/	/	9.6	/	/	/
CCN(CC)C(=O)CNc1ccc(C(F)(F)F)cc1[N+](=O)[O-]	/	/	/	3.4	/	/	/
O=C(NNC(=O)c1cc2cc3ccccc3nc2s1)c1cccc(C(F)(F)F)c1	1.1	4.0	3.8	19.6	-4.0	24.9*	9.1
COc1ccc(C(=O)N2CCN(c3ccccn3)CC2)cc1	1.2	15.7	-5.0	45.5*	-15.7	-0.9	/
Cc1ccc(C)c(C(=O)COC(=O)c2ccccc2N2C(=O)C3C4CCC(C4)C3C2=O)c1 (stereo not given)	0.2	10.2	-21.1	7.0	-10.2	-12.7	/
O=C(O)CC(NC(=O)C1c2ccccc2Oc2ccccc21)c1ccc(Cl)cc1 (stereo not given)	/	/	/	12.2	/	/	/
Cn1c(=O)c(C(=O)COC(=O)c2cc(-c3ccco3)nc3ccccc23)c(N)n(CC2CC2)c1=O	/	/	/	4.7	/	/	/
Clc1ccc2[nH]cc(-c3nnnn3-c3ccccc3)c2c1	8.2	/	/	3.9	/	32.7*	19.9*
O=C(Nc1cccc(NC(=O)c2ccc(Br)o2)n1)c1ccc(Br)o1	0.6	16.0	-8.5	9.5	-16.0	26.0*	11.6
SMILES	Rev-RRE block	NFkB transloc pot	IL1B cytotox	Measles CPE	IL1B NFkB inh	FAK inh	FAK inh conf
C=CCN1C(=O)/C(=C2/C(=O)N(CC(=O)O)c3ccccc32)S/C1=N/c1nccs1	-37.0	5.4	5.0	3.9	-5.4	21.6*	9.8
COc1ccc(-c2ccc(SCC(=O)N3CCCC3)nn2)cc1OC	1.5	8.5	-14.8	1.7	-8.5	-2.0	/
CCCc1nnc(NC(=O)CCC(=O)N2CCN(CCOc3ccc(C)cc3)CC2)s1	9.0	-2.9	4.5	2.2	2.9	-0.5	/
Cc1cc(C)n(-c2nc(Nc3ccccc3)nc(-n3nc(C)cc3C)n2)n1	5.5	13.5	-44.3	24.2	-13.5	25.7*	8.8
Cc1cc(=O)oc2ccc(OC(C)C(=O)O)cc12 (stereo not given)	/	/	/	2.5	/	/	/
c1cncc(Nc2nc(-c3ccncc3)cs2)c1	/	/	/	11.0	/	/	/
CC(C)(C)C(=O)NC(=C(Cl)Cl)P(=O)(O)O	7.7	9.1	-1.1	40.8	-9.1	65.7*	52.0*
O=C(c1cc2n(n1)C(C(F)(F)F)CC(c1ccco1)N2)N1CCc2ccccc2C1 (stereo not given)	-2.3	-10.9	74.6*	12.8	10.9	0.0	/
Nc1c(C(=O)Nc2ccccc2)sc2nc(-c3ccco3)ccc12	36.4*	0.1	6.2	10.1	-0.1	26.0*	-3.4
CCN(CC)C(=O)CSc1nc(N)c2c3c(sc2n1)CC(C)CC3 (stereo not given)	-0.5	1.7	-5.4	3.5	-1.7	27.6*	31.9*
COc1ccc(/C=N/NC(=O)COc2ccc(Cl)cc2Cl)cc1Cn1nc(C)cc1C	/	/	/	3.3	/	/	/
CCOc1ccc(N2CC(C(=O)Nc3ccccc3N3CCOCC3)CC2=O)cc1 (stereo not given)	4.5	31.0	-84.8	14.0	-31.0	-2.1	/
O=C(Cc1cccs1)Nc1ccc(-c2nnn(CC(=O)N3CCOCC3)n2)cc1	-2.3	/	/	36.3	/	24.9*	3.9
COc1ccc(C(C(=O)NC2CCCCC2)N(C(=O)CCl)c2cccc(Cl)c2)cc1 (stereo not given)	/	/	/	6.0	/	/	/
Cn1cnnc1SCC(=O)N1CCc2ccccc21	4.7	7.1	-1.3	11.4	-7.1	0.3	/
COc1cccc(CN2CCC(C(=O)N3CCN(c4ccccc4F)CC3)CC2)c1OC	/	/	/	4.6	/	/	/
Nc1nc(-c2ccco2)c(-c2ccco2)s1	13.2	11.2	12.9	29.4	-11.2	7.9	/
O=C(Nc1ccc(-n2nncc2-c2ccco2)cc1)c1cc2ccccc2oc1=O	-16.9	7.6	-43.1	2.5	-7.6	81.8*	78.2*
Cc1ccc(C)n1Cc1ccc(C(=O)O)cc1	-58.9	10.2	-56.9	8.7	-10.3	78.3*	-4.3
Cc1ccc(NC(=O)C2CCCN2S(=O)(=O)c2ccc3c(c2)n(C)c(=O)c(=O)n3C)cc1C (stereo not given)	/	/	/	15.0	/	/	/
Cn1nc(C(F)(F)F)c(C(=O)Nc2cccc(Cl)c2)c1Cl	1.6	/	/	22.1	/	3.1	/
CCN(CC)c1ccc2cc(-c3nc4ccccc4[nH]3)c(=O)oc2c1	134.6*[fluorescence artefact?]	11.2	-1.9	5.3	-11.2	52.7*	31.2*
CC1CCc2c(sc3nc(SCC(=O)NCc4ccco4)nc(N)c23)C1 (stereo not given)	4.3	3.5	29.4	3.8	-3.5	2.0	/
OC(COc1ccc(C2C=CCC2)cc1)CN1CCCCC1 (stereo not given)	2.0	-9.2	16.9	2.2	9.3	21.6*	7.7
CCOC(=O)c1cccc2c1-c1ccccc1/C2=N/O	11.3	17.2	-128.6	2.5	-17.2	48.8*	26.0*
COc1cccc(C(=O)Nc2cccc(-c3nnc(-c4ccco4)o3)c2)c1	11.4	-7.1	-4.6	13.7	7.1	-2.5	/

Screens deposited in PubChem BioAssay by several laboratories.
